Laboratory results reported in ChEMBL document CHEMBL1121726, “Pyrazolopyrimidine nucleosides. 12. Synthesis and biological activity of certain pyrazolo[3,4-d]pyrimidine nucleosides related to adenosine” (1981).
Activity calls are given as the source filed them. The rule behind the calls is not given here.

How the values were obtained:
L1210 [1] = assay: Toxicity against L1210 leukemic cells 1-9 days after administration of 200 mg/kg of the compound; Yes; type: functional, organism-based; set-up: dose 200 mg/kg; conditions: Mus musculus
Method in brief: (§1)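 Mice bearing L1210 or P388 leukemia were injected at the stated dose per injection on the listed days after tumor-cell inoculation. Host toxicity scores whether higher doses on the same schedule caused drug-induced shortening of life span: y = yes, n = no, nt = no higher dose tested.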

L1210 [2] = assay: Increase in life span of tumor L1210 leukemic mice 1-9 day after 200 mg/kg administered; type: functional, Mus musculus
Method in brief: (§2)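 Mice bearing L1210 or P388 leukemia were injected with drug at the listed dose per injection on the listed days after tumor-cell inoculation. ILS was the percentage increase in life span of treated mice over untreated tumor-bearing controls.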

L1210 [3] = assay: In vitro inhibition of growth of L1210 mouse leukemic cells; type: functional; conditions: read-out: ID50 (the source's name)
Method in brief: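 L1210 cells grown in static suspension culture in Fischer's medium for leukemic cells of mice, exposed to a range of test-compound concentrations. Growth rate measured over 3 days.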

L1210 [4] = assay: Toxicity against L1210 leukemic cells 1-5 days after administration of 25 mg/kg of the compound; Yes; type: functional, organism-based; set-up: dose 25 mg/kg; conditions: Mus musculus; method in brief: as §1
L1210 [5] = assay: Increase in life span of tumor L1210 leukemic mice 1-5 days after 25 mg/kg administered; type: functional, Mus musculus; method in brief: as §2
L1210 [6] = assay: Increase in life span of tumor L1210 leukemic mice 1-5 days after 400 mg/kg administered; type: functional, Mus musculus; method in brief: as §2
L1210 [7] = assay: Toxicity against L1210 leukemic cells 1-5 days after administration of 400 mg/kg of the compound; nt= No higher dose tested; type: functional, organism-based; set-up: dose 400 mg/kg; conditions: Mus musculus; method in brief: as §1
P388 [8] = assay: Increase in life span of tumor P388 leukemic mice 1-9 days after 40 mg/kg administered; type: functional, Mus musculus; method in brief: as §2
P388 [9] = assay: Toxicity against P388 leukemic cells 1-9 days after administration of 40 mg/kg of the compound; Yes; type: functional, organism-based; set-up: dose 40 mg/kg; conditions: Mus musculus
Method in brief: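 Host toxicity was scored in leukemia-bearing mice as drug-induced shortening of life span when higher doses were given on the same schedule: y = yes, n = no, nt = no higher dose tested.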

L1210 [10] = assay: Number of mice surviving 1 day after 25 mg/kg administered; 2/12; type: functional, Mus musculus
L1210 [11] = assay: […] against L1210 leukemic cells 1-5 days after administration of 50 mg/kg of the compound; Yes; type: functional, organism-based; set-up: dose 50 mg/kg; conditions: Mus musculus
L1210 [12] = assay: Increase in life span of tumor L1210 leukemic mice 1-5 day after 50 mg/kg administered; type: functional, Mus musculus; method in brief: as §2
L1210 [13] = assay: Toxicity against L1210 leukemic cells 1-9 days after administration of 400 mg/kg of the compound; No higher dose tested; type: functional, organism-based; set-up: dose 400 mg/kg; conditions: Mus musculus; method in brief: as §1
L1210 [14] = assay: Increase in life span of tumor L1210 leukemic mice 1-9 days after 400 mg/kg administered; type: functional, Mus musculus; method in brief: as §2
L1210 [15] = assay: Toxicity against L1210 leukemic cells 1-5 days after administration of 200 mg/kg of the compound; No higher dose tested; type: functional, organism-based; set-up: dose 200 mg/kg; conditions: Mus musculus; method in brief: as §1
L1210 [16] = assay: Increase in life span of tumor L1210 leukemic mice 1-5 days after 200 mg/kg administered; type: functional, Mus musculus; method in brief: as §2
L1210 [17] = assay: […] against L1210 leukemic cells 1-5 days after administration of 400 mg/kg of the compound; No higher dose tested; type: functional, organism-based; set-up: dose 400 mg/kg; conditions: Mus musculus
L1210 [18] = assay: Increase in life span of tumor L1210 leukemic mice 1-5 day after 400 mg/kg administered; type: functional, Mus musculus; method in brief: as §2
L1210 [19] = assay: Toxicity against L1210 leukemic cells 1-9 days after administration of 3.12 mg/kg of the compound; Yes; type: functional, organism-based; set-up: dose 3.12 mg/kg; conditions: Mus musculus; method in brief: as §1
P388 [20] = assay: Toxicity against P388 leukemic cells 1-9 days after administration of 3 mg/kg of the compound; Yes; type: functional, organism-based; set-up: dose 3 mg/kg; conditions: Mus musculus; method in brief: as §1
P388 [21] = assay: Increase in life span of tumor P388 leukemic mice 1-9 days after 3 mg/kg administered; type: functional, Mus musculus; method in brief: as §2
L1210 [22] = assay: Increase in life span of tumor L1210 leukemic mice 1-9 days after 3.12 mg/kg administered; type: functional, Mus musculus; method in brief: as §2

With OC[C@H]1OC(n2ncc3cncnc32)[C@H](O)[C@@H]1O (stereo not given in full) the Toxicity (L1210 [1]) was “Active”, the ILS (L1210 [2]) was -3 and the IC50 (L1210 [3]) was greater than 100 µM.

In the case of OC[C@H]1OC(n2ncc3c(NCc4ccccc4)ncnc32)[C@H](O)[C@@H]1O (stereo not given in full), the Toxicity (L1210 [4]) is reported as “Active” and the ILS (L1210 [5]) is reported as 3.

With O=c1[nH]cnc2c1cnn2[C@@H]1O[C@H](CO)[C@@H](O)[C@H]1O the ILS (L1210 [6]) was 2 and the Toxicity (L1210 [7]) was “No higher dose tested”.

N=C(N)c1nn(C2O[C@H](CO)[C@@H](O)[C@H]2O)c2ncnc(N)c12 (stereo not given in full) was tested, and the Toxicity (L1210 [4]) was “Active”, the ILS (P388 [8]) was 29 and the Toxicity (P388 [9]) was “Active”. For the same compound, the Cures (L1210 [10]) was 2 and the ILS (L1210 [5]) was 98.

For CN(C)/C=N/c1ncnc2c1cnn2C1O[C@H](CO)[C@@H](O)[C@H]1O (stereo not given in full), the Toxicity (L1210 [11]) was “Active”, the IC50 (L1210 [3]) was 0.6 µM and the ILS (L1210 [12]) was 12.

OC[C@H]1OC(n2ncc3c(NCc4ccco4)ncnc32)[C@H](O)[C@@H]1O (stereo not given in full) was tested, and the Toxicity (L1210 [13]) was “No higher dose tested”, the ILS (L1210 [14]) was 6 and the IC50 (L1210 [3]) was greater than 100 µM.

CN(C)c1ncnc2c1cnn2C1O[C@H](CO)[C@@H](O)[C@H]1O (stereo not given in full) was tested, and the Toxicity (L1210 [15]) was “No higher dose tested” and the ILS (L1210 [16]) was 0.

In the case of OC[C@H]1OC(n2ncc3c(Nc4ccccc4)ncnc32)[C@H](O)[C@@H]1O (stereo not given in full), the ILS (L1210 [6]) is reported as -4 and the Toxicity (L1210 [17]) is reported as “No higher dose tested”.

With COc1ncnc2c1cnn2C1O[C@H](CO)[C@@H](O)[C@H]1O (stereo not given in full) the Toxicity (L1210 [17]) was “No higher dose tested” and the ILS (L1210 [18]) was 12.

For NC(=S)c1nn(C2O[C@H](CO)[C@@H](O)[C@H]2O)c2ncnc(N)c12 (stereo not given in full), the Toxicity (L1210 [19]) was “Active”, the Toxicity (P388 [20]) was “Active” and the ILS (P388 [21]) was 34. The ILS (L1210 [22]) was 46.

OC[C@H]1OC(n2ncc3c(S)ncnc32)[C@H](O)[C@@H]1O (stereo not given in full) was tested, and the ILS (L1210 [6]) was -6 and the Toxicity (L1210 [7]) was “No higher dose tested”.
